SMILES strings stand for the structures. pEC50, pIC50, pKd: −log10 of the molar value.

As usually defined, the pEC50 is the negative decadic logarithm of the EC50, by convention in mol/L. What is called pKd is −log10 of the Kd, conventionally taken in molar units. Lower therefore signals a high Kd. The term pIC50 denotes −log10 of the IC50, conventionally taken in molar units.

The target of assay [1] is T1, AURKA (Homo sapiens, UniProt O14965).
T1 sequence (O14965 1-403): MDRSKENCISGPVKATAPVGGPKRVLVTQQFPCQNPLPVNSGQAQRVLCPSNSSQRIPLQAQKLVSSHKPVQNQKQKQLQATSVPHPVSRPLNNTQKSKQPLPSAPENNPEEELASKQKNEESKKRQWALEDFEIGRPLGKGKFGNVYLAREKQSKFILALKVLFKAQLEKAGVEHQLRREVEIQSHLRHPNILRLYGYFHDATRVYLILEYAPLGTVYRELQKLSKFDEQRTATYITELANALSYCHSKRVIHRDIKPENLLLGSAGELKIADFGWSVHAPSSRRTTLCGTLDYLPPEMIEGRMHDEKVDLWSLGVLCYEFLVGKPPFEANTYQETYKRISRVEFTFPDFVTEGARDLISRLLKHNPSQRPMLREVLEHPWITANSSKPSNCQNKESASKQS
In words: AURKA immunoblot in MOLT4 cells. In kind it is cell-based. The note with it: 5 hours. In short, it runs like this: (§1)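 MOLT4 cells (RPMI, 10% heat-inactivated FBS, pen-strep, 37 °C, 5% CO2) were exposed to test compound at a range of concentrations for 5 h. Lysis was in M-PER with protease and phosphatase inhibitors, and lysates were BCA-normalised. Samples were run on 4–12% Bis-Tris gels and blotted to nitrocellulose. ERK5, BRD4, AURKA and actin antibodies were applied overnight at 4 °C. Detection was by IRDye secondaries. Blots are representative of 2–3 biological replicates.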

Assay [2] deals with panel of 468 kinases. As to the kind of experiment: scanMAX KINOMEscan selectivity panel. In kind it is binding. The note with it: 1 μM.
The subject of assay [3] is MOLT4 cells. As to the kind of experiment: global quantitative TMT MS proteomics in MOLT4 cells. It counts as cell-based, Human. The settings on record: MOLT4, 100 nM, 5 hours, ~7,700 proteins quantified. Put shortly: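 MOLT4 cells were treated for 5 h with test compound (250 nM, or 100 nM for one degrader) or DMSO (biological triplicate), then harvested by centrifugation. TMT-labelled tryptic peptides were analysed by LC-MS3 on an Orbitrap Fusion Lumos using a 190 min 6–27% acetonitrile gradient. Spectra were searched against Swissprot human. Proteins with ≥2 unique peptides were kept, and abundance relative to DMSO was computed by limma.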

The target in assay [4] is T2, ERK5 (Homo sapiens, UniProt Q13164). In words: ERK5 degradation in MOLT4 cells. The note with it: 5 hours, 5 μM or greater. It counts as cell-based.
Assay [5] has as its system BT-474 cells. In words: CellTiter-Glo proliferation assay, BT-474. In kind it is cell-based, Human. The settings on record: Homo sapiens, BT-474, 72 h, read-out: anti-proliferative EC50. Background: ATP-based viability assays read luminescence as a measure of living cells.
Assay [6] concerns IL-6 stimulated MM.1S cells. In words: IL-6-induced MM.1S proliferation. In kind it is cell-based, Human. The note with it: 500 nM and 1 μM, 5 nM IL-6, 3d. In short, it runs like this:
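MM.1S cells at 10,000 cells/well were pre-treated for 5 h with test compound at 500 nM or 1 μM. Recombinant human IL-6 (5 nM) was then added. After 72 h, proliferation was read by CellTiter-Glo. Data are mean with standard deviation of three biological replicates.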

Assay [7] deals with IL-6 secretion. In words: IL-6 ELISA, LPS-stimulated HUVECs. In kind it is cell-based, Human. The note with it: LPS 10 μg/mL 6 hours. In short, it runs like this:
(§2)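 HUVECs were seeded at 30,000–60,000 cells/well and pre-treated with test compound for 5 or 24 h. They were then stimulated with E. coli O111:B4 LPS at 10 μg/mL for 6 h. Secreted IL-6 or IL-8 in the supernatant was quantified by sandwich ELISA kits per the manufacturer. Statistics used two-way ANOVA with Bonferroni correction.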

The subject of assay [8] is SNU-449 cells. In words: CellTiter-Glo proliferation assay, SNU-449. In kind it is cell-based, Human. The settings on record: Homo sapiens, SNU-449, 72 h, read-out: anti-proliferative EC50.
Assay [9] concerns the target T2, ERK5. As to the kind of experiment: ERK5 degradation in HUVECs. In kind it is cell-based. In short, it runs like this:
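HUVECs (pooled primary, in vascular cell basal medium with VEGF growth kit and pen-strep, 37 °C, 5% CO2) were treated with test compound for 5 or 24 h. Lysates were BCA-normalised and separated on 4–12% Bis-Tris gels, then transferred to nitrocellulose. ERK5 and actin were probed overnight at 4 °C with IRDye secondary detection. Blots are representative of 2 biological replicates.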

In assay [10] the test system is MM.1S cells. As to the kind of experiment: CellTiter-Glo proliferation assay, MM.1S basal. The settings on record: Homo sapiens, MM1.S, 72 h, read-out: anti-proliferative EC50. It counts as cell-based. In short, it runs like this:
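MM.1S cells, unstimulated, were grown in RPMI with 10% heat-inactivated FBS. They were plated at 500–1000 cells/well and exposed to test compound across a concentration series for 72 h. Viability was read by CellTiter-Glo luminescence. EC50 came from nonlinear regression curve fitting.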

Assay [11] has as its system IL-8 secretion. As to the kind of experiment: IL-8 ELISA, LPS-stimulated HUVECs. The note with it: LPS 10 μg/mL 6 hours. In kind it is cell-based, Human. In short, it runs like this:
as §2
(In general: An ELISA detects its analyte on a solid surface through an enzyme-linked reagent.)

The target of assay [12] is T2, ERK5. As to the kind of experiment: KdELECT biochemical binding assay. Put shortly:
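Binding constants to ERK5 were determined in an outsourced KdELECT kinase binding assay from an 11-point dose–response curve.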

For assay [13], the target named is BRD4 (Homo sapiens, UniProt O60885). In words: BRD4 immunoblot in MOLT4 cells. In kind it is cell-based. The note with it: 5 hours. In short, it runs like this: as §1
(A western blot detects proteins with antibodies after separation by electrophoresis.)

The test system of assay [14] is panel of 750 cell lines. In words: PRISM platform anti-proliferative screen. The note with it: read-out: IC50 values in PRISM screen. It counts as cell-based.

T2 sequence (Q13164 whole entry): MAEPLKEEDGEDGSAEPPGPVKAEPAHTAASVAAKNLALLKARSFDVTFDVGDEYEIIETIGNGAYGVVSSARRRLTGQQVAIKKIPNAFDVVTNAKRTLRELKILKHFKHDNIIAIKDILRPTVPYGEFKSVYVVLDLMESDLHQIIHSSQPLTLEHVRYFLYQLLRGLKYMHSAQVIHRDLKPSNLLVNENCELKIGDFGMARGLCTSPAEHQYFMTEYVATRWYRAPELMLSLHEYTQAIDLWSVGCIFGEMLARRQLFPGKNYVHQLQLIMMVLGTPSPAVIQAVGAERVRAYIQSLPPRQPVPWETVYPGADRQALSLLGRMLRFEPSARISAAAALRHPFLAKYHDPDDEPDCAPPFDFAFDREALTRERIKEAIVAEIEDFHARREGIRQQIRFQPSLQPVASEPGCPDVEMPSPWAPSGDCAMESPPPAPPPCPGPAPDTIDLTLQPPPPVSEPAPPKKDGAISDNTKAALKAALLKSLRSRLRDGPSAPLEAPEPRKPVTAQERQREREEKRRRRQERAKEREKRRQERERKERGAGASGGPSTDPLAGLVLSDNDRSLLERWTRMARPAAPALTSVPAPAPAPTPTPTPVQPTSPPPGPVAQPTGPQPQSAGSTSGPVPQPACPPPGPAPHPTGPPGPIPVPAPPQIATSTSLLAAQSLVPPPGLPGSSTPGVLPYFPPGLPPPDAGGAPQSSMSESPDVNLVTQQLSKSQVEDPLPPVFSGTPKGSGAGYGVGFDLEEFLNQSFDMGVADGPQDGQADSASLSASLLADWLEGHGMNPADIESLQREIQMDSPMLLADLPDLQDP

In the case of `Cc1ncsc1-c1ccc([C@H](C)NC(=O)[C@@H]2C[C@@H](O)CN2C(=O)[C@@H](NC(=O)CCCCCN2CCN(c3ccc4c(C5CCN(C(=O)c6ccc(OC(F)(F)F)cc6N)CC5)ncnc4c3)CC2)C(C)(C)C)cc1` [INY-06-061, (2S,4R)-1-((S)-2-(6-(4-(4-(1-(2-amino-4-(trifluoromethoxy)benzoyl)piperidin-4-yl)quinazolin-7-yl)piperazin-1-yl)hexanamido)-3,3-dimethylbutanoyl)-4-hydroxy-N-((S)-1-(4-(4-methylthiazol-5-yl)phenyl)ethyl)pyrrolidine-2-carboxamide], the AURKA protein levels result in assay [1] is reported as “did not destabilize”. The potential off-target kinases result in assay [2] is “weak inhibition of potential off-targets (AXL, CDK19, SgK110, CDKL2, and AURKC)”. The “biochemical selectivity profile across the kinome” value in assay [2] (468 kinases) is recorded as “high selectivity for ERK5”. Further, in assay [3], the “proteins significantly downregulated, proteomics” value was “ERK5 (MAPK7) was the only protein whose abundance was significantly downregulated”. Moreover, the “ERK5 degradation at high concentration (hook effect)” value in assay [4] is listed as “diminished ERK5 degradation”. In addition, the pEC50 in assay [5] is less than 4.70; in [8], less than 4.70; in assay [10] it was 5.22. Besides, the “effect on IL-6-induced proliferation” value in [6] was “no effect”. The “IL-6 secretion upon LPS stimulation” value in assay [7] (5-hour pre-treatment) is “did not significantly suppress”; in assay [7] (24-hour pre-treatment) it was “no effect”. In addition, the ERK5 protein level result in [9] (1 μM, 5-hour treatment) is recorded as “potent downregulation of ERK5”. Further, in assay [9] (24 hours), the ERK5 degradation result was “maintained for 24 hours”. The “IL-8 secretion upon LPS stimulation” value is recorded as “did not significantly suppress” in assay [11] (5-hour pre-treatment) and “no effect” in assay [11] (24-hour pre-treatment). In addition, in assay [12], the negative logarithm of the Kd (pKd) is 7.92. Also, the BRD4 protein levels result in assay [13] was “did not destabilize”. Moreover, the pIC50 in [14] is less than 6.00.

(Values after publication PMC9675722 (Cell chemical biology, 2022).)
